Measured values: ChEMBL document CHEMBL4261600 (Eur J Med Chem, 2018)
Calls of active or inactive are those of the source.

Legend:
[1] = molecular target: Casein kinase II subunit alpha' (Homo sapiens) (UniProt P19784); experiment: Binding affinity to wild-type human full length CSNK2A2 (M1 to R350 residues) expressed in mammalian expression system assessed as remaining unbound target protein level at 1000 nM by Kinomescan method relative to control
In short: (§1)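 KINOMEscan competition binding profile across a panel of 468 kinases and mutants, with the inhibitor tested at a single concentration of 1 μM. Binding is reported as percent of control, meaning signal relative to a DMSO control.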

[2] = molecular target: Tyrosine-protein kinase Fer (Homo sapiens) (UniProt P16591); experiment: Binding affinity to wild-type human partial length FER (S542 to T822 residues) expressed in bacterial expression system assessed as remaining unbound target protein level at 1000 nM by Kinomescan method relative to control
[3] = Oral bioavailability in mouse at 10 mg/kg by LC-MS/MS analysis; format: ADME, organism-based; conditions: in vivo
[4] = test system: OCI-AML-3; experiment: Antiproliferative activity against human OCI-AML3 cells after 72 hrs by Celltiter-Glo assay; format: functional; conditions: OCI-AML-3, 72 h
In short: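 Cells seeded at 3000/well in 96-well plates, exposed to serially diluted compound for 72 h at 37 °C, 5% CO2. Viability read by CellTiter-Glo luminescence and normalized to DMSO control. GI50 derived from curve fit, mean of three independent measurements. Culture media: DMEM/10% FBS for adherent lines; IMDM for MV4-11 and MEC-1/2; RPMI 1640 for suspension lines and CHL.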

[5] = molecular target: RAC-alpha serine/threonine-protein kinase (Homo sapiens) (UniProt P31749); experiment: Binding affinity to wild-type human partial length AKT1 expressed in bacterial expression system assessed as remaining unbound target protein level at 1000 nM by Kinomescan method relative to control
In short: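 Profiled in a KINOMEscan binding panel with the inhibitor at a single concentration of 1 μM. Binding to each kinase was read out as percent of control, relative to a DMSO control. Strong binders were defined as those with a percent control value below 1.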

[6] = molecular target: Mitogen-activated protein kinase kinase kinase 2 (Homo sapiens) (UniProt Q9Y2U5); experiment: Binding affinity to wild-type human partial length MAP3K2 (S315 to H619 residues) expressed in mammalian expression system assessed as remaining unbound target protein level at 1000 nM by Kinomescan method relative to control
In short: (§2)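 KINOMEscan binding panel of 468 kinases/mutants. Inhibitor was tested at a single concentration of 1 μM. Binding is reported as percent of control, defined relative to a DMSO control.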

[7] = molecular target: Phosphatidylinositol 4,5-bisphosphate 3-kinase catalytic subunit delta isoform (Homo sapiens) (UniProt O00329); experiment: Binding affinity to wild-type human partial length PIK3CD (R108 to Q1044 residues) expressed in mammalian expression system assessed as remaining unbound target protein level at 1000 nM by Kinomescan method relative to control
[8] = molecular target: Cyclin-dependent kinase 15 (Homo sapiens) (UniProt Q96Q40); experiment: Binding affinity to wild-type human full length PFTAIRE2 (M1 to W384 residues) expressed in bacterial expression system assessed as remaining unbound target protein level at 1000 nM by Kinomescan method relative to control; in short: as §1
[9] = molecular target: Tyrosine-protein kinase JAK1 (Homo sapiens) (UniProt P23458); experiment: Binding affinity to wild-type human partial length JAK1 JH2 pseudokinase domain (R537 to D855 residues) expressed in mammalian expression system assessed as remaining unbound target protein level at 1000 nM by Kinomescan method relative to control; in short: as §2
[10] = organism: Homo sapiens; experiment: Selectivity ratio of IC50 for recombinant GST-tagged inactive state of human CDK16 (108 to end residues)/cyclin Y (2 to end residues) to IC50 for recombinant full length His-tagged human CDK9/CyclinT1
[11] = molecular target: Cyclin-dependent kinase 13 (Homo sapiens) (UniProt Q14004); experiment: Binding affinity to wild-type human partial length CDC2L5 (H675 to S1054 residues) expressed in mammalian expression system assessed as remaining unbound target protein level at 1000 nM by Kinomescan method relative to control; in short: as §1
[12] = molecular target: Serine/threonine-protein kinase D3 (Homo sapiens) (UniProt O94806); experiment: Binding affinity to wild-type human partial length PRKD3 (S543 to E863 residues) expressed in bacterial expression system assessed as remaining unbound target protein level at 1000 nM by Kinomescan method relative to control
[13] = molecular target: Casein kinase I isoform delta (Homo sapiens) (UniProt P48730); experiment: Binding affinity to wild-type human full length CSNK1D (M1 to K409 residues) expressed in bacterial expression system assessed as remaining unbound target protein level at 1000 nM by Kinomescan method relative to control
In short: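 KINOMEscan competitive binding profile at 1 μM inhibitor. Remaining target binding reported as percent of DMSO control.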

[14] = test system: HL-60; experiment: Induction of apoptosis in human HL60 cells assessed as decrease in XIAP level up to 3 uM after 2 hrs by immunoblotting analysis; format: functional, cell-based
[15] = test system: Epidermal growth factor receptor (Homo sapiens), P00533 [G719C]; experiment: Binding affinity to human partial length EGFR G719C mutant (R669 to V1011 residues) expressed in bacterial expression system assessed as remaining unbound target protein level at 1000 nM by Kinomescan method relative to control
In short: (§3)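 KINOMEscan competition-binding profiling across the panel of 468 kinases and mutants, with inhibitor tested at 1 μM. Binding is expressed as percent of control, with DMSO as the reference control.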

[16] = molecular target: Serine/threonine-protein kinase tousled-like 2 (Homo sapiens) (UniProt Q86UE8); experiment: Binding affinity to wild-type human partial length TLK2 (E424 to N749 residues) expressed in bacterial expression system assessed as remaining unbound target protein level at 1000 nM by Kinomescan method relative to control
[17] = molecular target: Serine/threonine-protein kinase NIM1 (Homo sapiens) (UniProt Q8IY84); experiment: Binding affinity to wild-type human partial length NIM1 (Q44 to N355 residues) expressed in mammalian expression system assessed as remaining unbound target protein level at 1000 nM by Kinomescan method relative to control
[18] = molecular target: Mast/stem cell growth factor receptor Kit (Homo sapiens) (UniProt P10721); experiment: Binding affinity to wild-type human partial length autoinhibited KIT (Y545 to D952 residues) expressed in mammalian expression system assessed as remaining unbound target protein level at 1000 nM by Kinomescan method relative to control
[19] = MRT (0 to t) in beagle dog at 2 mg/kg, iv by LC-MS/MS analysis; format: ADME, organism-based, Canis lupus familiaris; conditions: in vivo
[20] = molecular target: Serine/threonine-protein kinase Nek3 (Homo sapiens) (UniProt P51956); experiment: Binding affinity to wild-type human full length NEK3 (M1 to R506 residues) expressed in mammalian expression system assessed as remaining unbound target protein level at 1000 nM by Kinomescan method relative to control
In short: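 Single-point competition binding screen across a panel of 468 kinases and mutants, with the inhibitor at 1 μM. Binding is read out as percent of a DMSO control, and targets below 1 percent control were classed as strong binders.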

[21] = test system: Epidermal growth factor receptor (Homo sapiens), P00533 [G719S]; experiment: Binding affinity to human partial length EGFR G719S mutant (R669 to V1011 residues) expressed in bacterial expression system assessed as remaining unbound target protein level at 1000 nM by Kinomescan method relative to control; in short: as §3

Compound: COCCN[C@H]1CC[C@H](Nc2cc(-c3csc(NCC4(C#N)CCOCC4)n3)c(Cl)cn2)CC1
- Activity [1]: 99%
- Activity [2]: 88%
- bioavailability [3]: 45%
- GI50 [4]: 6.6 nM
- Activity [5]: 92%
- Activity [6]: 74%
- Activity [7]: 85%
- Activity [8]: 66%
- Activity [9]: 57%
- Ratio IC50 [10]: 300
- Activity [11]: 13%
- Activity [12]: 89%
- Activity [13]: 66%
- Activity [14]: inactive
- Activity [15]: 98%
- Activity [16]: 99%
- Activity [17]: 96%
- Activity [18]: 94%
- MRT last [19]: 9.36 h
- Activity [20]: 100%
- Activity [21]: 82%
